Laboratory results taken from ChEMBL document CHEMBL3352416, “Discovery of carbohybrid-based 2-aminopyrimidine analogues as a new class of rapid-acting antimalarial agents using image-based cytological profiling assay” (J Med Chem, 2014).
Active and inactive are the calls of the source. No cut-off for these calls is given here.

Columns and labels:
[1] = system: Plasmodium falciparum; experiment: Antimalarial activity against tightly synchronized Plasmodium falciparum K1 assessed as parasite stage accumulation index at schizonts stages at 10 uM treated at 18 hrs post-invasion for continuous duration of 36 hrs by automated image mining based cytological profiling assay; format: functional
In short: (§1)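 Tightly synchronized cultures exposed to 10 µM final from 6 hpi (early ring), 18 hpi (late ring) or 30 hpi (mid-trophozoite) for a continuous 36 h. Erythrocytes stained with WGA-AlexaFluor 488, parasite nuclei with DAPI, functional mitochondria with Mitotracker Red CMXRos. Stages (early rings, late rings, trophozoites, schizonts) classified by nuclear spot number and size. Viable parasitaemia and stage accumulation index obtained by automated image analysis.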

[2] = system: Plasmodium falciparum; experiment: Antimalarial activity against tightly synchronized Plasmodium falciparum K1 assessed as parasite stage accumulation index at trophozoites stages at 10 uM treated at 30 hrs post-invasion for continuous duration of 36 hrs by automated image mining based cytological profiling assay; format: functional; in short: as §1
[3] = system: Plasmodium falciparum; experiment: Antimalarial activity against tightly synchronized Plasmodium falciparum K1 assessed as parasite stage accumulation index at schizonts stages at 10 uM treated at 30 hrs post-invasion for continuous duration of 36 hrs by automated image mining based cytological profiling assay; format: functional; in short: as §1
[4] = system: Plasmodium falciparum; experiment: Antimalarial activity against Plasmodium falciparum K1 assessed as reduction in parasite stage accumulation index at 10 uM treated at 42 hrs post-invasion for 24 hrs by automated image mining based cytological profiling assay; format: functional, organism-based
In short: (§2)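 Tightly synchronized cultures exposed from the 42 hpi mid-schizont point for 24 h to 10 µM final. Host cells stained with wheat germ agglutinin-AlexaFluor 488, parasite nuclei with DAPI and live-parasite mitochondria with Mitotracker Red CMXRos. Infected and viable parasitaemia and stage proportions quantified by automated image mining. Stage accumulation indices and parasitaemia reduction index derived.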

[5] = system: Plasmodium falciparum; experiment: Antimalarial activity against Plasmodium falciparum HB3 assessed as reduction in parasite stage accumulation index at 10 uM treated at 42 hrs post-invasion for 24 hrs by automated image mining based cytological profiling assay; format: functional; in short: as §2
[6] = system: Plasmodium falciparum; experiment: Antimalarial activity against Plasmodium falciparum W2 assessed as reduction in parasite stage accumulation index at 10 uM treated at 42 hrs post-invasion for 24 hrs by automated image mining based cytological profiling assay; format: functional, organism-based; in short: as §2
[7] = system: Plasmodium falciparum; experiment: Antimalarial activity against Plasmodium falciparum K1 assessed as increase in schizonts parasite stage accumulation index at 10 uM treated at 42 hrs post-invasion for 24 hrs by automated image mining based cytological profiling assay; format: functional, organism-based; in short: as §2
[8] = system: Plasmodium falciparum; experiment: Antimalarial activity against Plasmodium falciparum HB3 assessed as increase in schizonts parasite stage accumulation index at 10 uM treated at 42 hrs post-invasion for 24 hrs by automated image mining based cytological profiling assay; format: functional; in short: as §2
[9] = system: Plasmodium falciparum; experiment: Antimalarial activity against Plasmodium falciparum W2 assessed as increase in schizonts parasite stage accumulation index at 10 uM treated at 42 hrs post-invasion for 24 hrs by automated image mining based cytological profiling assay; format: functional, organism-based; in short: as §2
[10] = system: Plasmodium falciparum; experiment: Antimalarial activity against tightly synchronized Plasmodium falciparum HB3 assessed as parasite stage accumulation index at early ring stages at 10 uM treated at 6 hrs post-invasion for continuous duration of 36 hrs by automated image mining based cytological profiling assay; format: functional
[11] = system: Plasmodium falciparum; experiment: Antimalarial activity against tightly synchronized Plasmodium falciparum HB3 assessed as parasite stage accumulation index at late ring stages at 10 uM treated at 6 hrs post-invasion for continuous duration of 36 hrs by automated image mining based cytological profiling assay; format: functional; in short: as §1
[12] = system: Plasmodium falciparum; experiment: Antimalarial activity against tightly synchronized Plasmodium falciparum HB3 assessed as parasite stage accumulation index at trophozoites stages at 10 uM treated at 6 hrs post-invasion for continuous duration of 36 hrs by automated image mining based cytological profiling assay; format: functional; in short: as §1
[13] = system: Plasmodium falciparum; experiment: Antimalarial activity against tightly synchronized Plasmodium falciparum HB3 assessed as parasite stage accumulation index at schizonts stages at 10 uM treated at 6 hrs post-invasion for continuous duration of 36 hrs by automated image mining based cytological profiling assay; format: functional; in short: as §1
[14] = system: Plasmodium falciparum; experiment: Antimalarial activity against tightly synchronized Plasmodium falciparum HB3 assessed as parasite stage accumulation index at late ring stages at 10 uM treated at 18 hrs post-invasion for continuous duration of 36 hrs by automated image mining based cytological profiling assay; format: functional; in short: as §1
[15] = system: Plasmodium falciparum; experiment: Antimalarial activity against tightly synchronized Plasmodium falciparum HB3 assessed as parasite stage accumulation index at trophozoites stages at 10 uM treated at 18 hrs post-invasion for continuous duration of 36 hrs by automated image mining based cytological profiling assay; format: functional; in short: as §1
[16] = system: Plasmodium falciparum; experiment: Antimalarial activity against tightly synchronized Plasmodium falciparum HB3 assessed as parasite stage accumulation index at schizonts stages at 10 uM treated at 18 hrs post-invasion for continuous duration of 36 hrs by automated image mining based cytological profiling assay; format: functional; in short: as §1
[17] = system: Plasmodium falciparum; experiment: Antimalarial activity against tightly synchronized Plasmodium falciparum HB3 assessed as parasite stage accumulation index at trophozoites stages at 10 uM treated at 30 hrs post-invasion for continuous duration of 36 hrs by automated image mining based cytological profiling assay; format: functional
[18] = system: Plasmodium falciparum; experiment: Antimalarial activity against tightly synchronized Plasmodium falciparum HB3 assessed as parasite stage accumulation index at schizonts stages at 10 uM treated at 30 hrs post-invasion for continuous duration of 36 hrs by automated image mining based cytological profiling assay; format: functional
[19] = system: Plasmodium falciparum; experiment: Antimalarial activity against tightly synchronized Plasmodium falciparum W2 assessed as parasite stage accumulation index at early ring stages at 10 uM treated at 6 hrs post-invasion for continuous duration of 36 hrs by automated image mining based cytological profiling assay; format: functional; in short: as §1
[20] = system: Plasmodium falciparum; experiment: Antimalarial activity against tightly synchronized Plasmodium falciparum W2 assessed as parasite stage accumulation index at late ring stages at 10 uM treated at 6 hrs post-invasion for continuous duration of 36 hrs by automated image mining based cytological profiling assay; format: functional
[21] = system: Plasmodium falciparum; experiment: Antimalarial activity against tightly synchronized Plasmodium falciparum W2 assessed as parasite stage accumulation index at trophozoites stages at 10 uM treated at 6 hrs post-invasion for continuous duration of 36 hrs by automated image mining based cytological profiling assay; format: functional
[22] = system: Plasmodium falciparum; experiment: Antimalarial activity against tightly synchronized Plasmodium falciparum W2 assessed as parasite stage accumulation index at schizonts stages at 10 uM treated at 6 hrs post-invasion for continuous duration of 36 hrs by automated image mining based cytological profiling assay; format: functional; in short: as §1
[23] = system: Plasmodium falciparum; experiment: Antimalarial activity against tightly synchronized Plasmodium falciparum W2 assessed as parasite stage accumulation index at late ring stages at 10 uM treated at 18 hrs post-invasion for continuous duration of 36 hrs by automated image mining based cytological profiling assay; format: functional; in short: as §1
[24] = system: Plasmodium falciparum; experiment: Antimalarial activity against tightly synchronized Plasmodium falciparum W2 assessed as parasite stage accumulation index at trophozoites stages at 10 uM treated at 18 hrs post-invasion for continuous duration of 36 hrs by automated image mining based cytological profiling assay; format: functional
[25] = system: Plasmodium falciparum; experiment: Antimalarial activity against tightly synchronized Plasmodium falciparum W2 assessed as parasite stage accumulation index at schizonts stages at 10 uM treated at 18 hrs post-invasion for continuous duration of 36 hrs by automated image mining based cytological profiling assay; format: functional
[26] = system: Plasmodium falciparum; experiment: Antimalarial activity against tightly synchronized Plasmodium falciparum W2 assessed as parasite stage accumulation index at trophozoites stages at 10 uM treated at 30 hrs post-invasion for continuous duration of 36 hrs by automated image mining based cytological profiling assay; format: functional; in short: as §1
[27] = system: Plasmodium falciparum; experiment: Antimalarial activity against tightly synchronized Plasmodium falciparum W2 assessed as parasite stage accumulation index at schizonts stages at 10 uM treated at 30 hrs post-invasion for continuous duration of 36 hrs by automated image mining based cytological profiling assay; format: functional
[28] = system: Plasmodium falciparum; experiment: Antimalarial activity against tightly synchronized Plasmodium falciparum K1 assessed as parasite stage accumulation index at early ring stages at 10 uM treated at 6 hrs post-invasion for continuous duration of 36 hrs by automated image mining based cytological profiling assay; format: functional; in short: as §1
[29] = system: Plasmodium falciparum; experiment: Antimalarial activity against tightly synchronized Plasmodium falciparum K1 assessed as parasite stage accumulation index at late ring stages at 10 uM treated at 6 hrs post-invasion for continuous duration of 36 hrs by automated image mining based cytological profiling assay; format: functional
[30] = system: Plasmodium falciparum; experiment: Antimalarial activity against tightly synchronized Plasmodium falciparum K1 assessed as parasite stage accumulation index at trophozoites stages at 10 uM treated at 6 hrs post-invasion for continuous duration of 36 hrs by automated image mining based cytological profiling assay; format: functional
[31] = system: Plasmodium falciparum; experiment: Antimalarial activity against tightly synchronized Plasmodium falciparum K1 assessed as parasite stage accumulation index at schizonts stages at 10 uM treated at 6 hrs post-invasion for continuous duration of 36 hrs by automated image mining based cytological profiling assay; format: functional; in short: as §1
[32] = system: Plasmodium falciparum; experiment: Antimalarial activity against tightly synchronized Plasmodium falciparum K1 assessed as parasite stage accumulation index at late ring stages at 10 uM treated at 18 hrs post-invasion for continuous duration of 36 hrs by automated image mining based cytological profiling assay; format: functional; in short: as §1
[33] = system: Plasmodium falciparum; experiment: Antimalarial activity against tightly synchronized Plasmodium falciparum K1 assessed as parasite stage accumulation index at trophozoites stages at 10 uM treated at 18 hrs post-invasion for continuous duration of 36 hrs by automated image mining based cytological profiling assay; format: functional; in short: as §1

CC(C)C[C@H](NC(=O)[C@H]1O[C@@H]1C(=O)O)C(=O)NCCCCN=C(N)N [E-64]
Activity [1]: 2.11
Activity [2]: 0.5
Activity [3]: 2.07
inhibition [4]: Active
inhibition [5]: Active
inhibition [6]: Active
inhibition [7]: Active
inhibition [8]: Active
inhibition [9]: Active
Activity [10]: 3.15
Activity [11]: 1.15
Activity [12]: 1.32
Activity [13]: 0.45
Activity [14]: 0.8
Activity [15]: 1.33
Activity [16]: 2.05
Activity [17]: 1.06
Activity [18]: 3.85
Activity [19]: 1.78
Activity [20]: 0.91
Activity [21]: 1.4
Activity [22]: 1.2
Activity [23]: 0.76
Activity [24]: 1.22
Activity [25]: 2.1
Activity [26]: 1.44
Activity [27]: 3
Activity [28]: 1.69
Activity [29]: 0.67
Activity [30]: 1.25
Activity [31]: 0.55
Activity [32]: 0.39
Activity [33]: 1.45
